Test results from ChEMBL document CHEMBL1125832, “Synthesis and dopaminergic activity of 3-substituted 1-(aminomethyl)-3,4-dihydro-5,6-dihydroxy-1H-2-benzopyrans: characterization of an auxiliary binding region in the D1 receptor” (J Med Chem, 1991).

Legend:
[1] = biological target: T1, Adrenergic receptor alpha-2 (Rattus norvegicus, UniProt P22086+P19328+P22909); experiment: Binding affinity towards alpha-2 adrenergic receptor using [3H]rauwolscine as radioligand in competitive binding assay; format: protein assay
T1 sequence (P22086 whole entry): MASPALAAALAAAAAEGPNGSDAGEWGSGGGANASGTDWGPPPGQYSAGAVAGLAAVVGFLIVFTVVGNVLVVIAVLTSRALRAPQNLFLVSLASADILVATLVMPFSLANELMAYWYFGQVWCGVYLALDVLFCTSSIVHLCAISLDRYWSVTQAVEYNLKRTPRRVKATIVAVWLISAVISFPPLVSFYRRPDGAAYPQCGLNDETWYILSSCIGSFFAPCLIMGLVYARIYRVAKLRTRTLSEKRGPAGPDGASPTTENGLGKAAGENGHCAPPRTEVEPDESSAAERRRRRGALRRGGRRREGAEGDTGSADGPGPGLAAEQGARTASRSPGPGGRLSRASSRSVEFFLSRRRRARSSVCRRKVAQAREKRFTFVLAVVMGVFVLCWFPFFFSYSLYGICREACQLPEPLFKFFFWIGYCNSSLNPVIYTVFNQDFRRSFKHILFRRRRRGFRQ
T1 sequence (P19328 whole entry): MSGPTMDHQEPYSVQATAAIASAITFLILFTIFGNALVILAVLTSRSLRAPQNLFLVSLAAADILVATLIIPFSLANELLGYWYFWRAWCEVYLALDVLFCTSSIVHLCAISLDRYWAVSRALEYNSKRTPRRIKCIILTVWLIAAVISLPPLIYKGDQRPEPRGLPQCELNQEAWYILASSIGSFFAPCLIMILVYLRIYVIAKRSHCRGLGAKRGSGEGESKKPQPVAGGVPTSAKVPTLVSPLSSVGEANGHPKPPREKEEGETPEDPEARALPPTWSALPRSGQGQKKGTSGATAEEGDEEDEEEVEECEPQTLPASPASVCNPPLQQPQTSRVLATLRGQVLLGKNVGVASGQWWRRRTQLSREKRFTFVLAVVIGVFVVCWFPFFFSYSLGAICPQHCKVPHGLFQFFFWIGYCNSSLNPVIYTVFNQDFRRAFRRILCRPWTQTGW
T1 sequence (P22909 whole entry): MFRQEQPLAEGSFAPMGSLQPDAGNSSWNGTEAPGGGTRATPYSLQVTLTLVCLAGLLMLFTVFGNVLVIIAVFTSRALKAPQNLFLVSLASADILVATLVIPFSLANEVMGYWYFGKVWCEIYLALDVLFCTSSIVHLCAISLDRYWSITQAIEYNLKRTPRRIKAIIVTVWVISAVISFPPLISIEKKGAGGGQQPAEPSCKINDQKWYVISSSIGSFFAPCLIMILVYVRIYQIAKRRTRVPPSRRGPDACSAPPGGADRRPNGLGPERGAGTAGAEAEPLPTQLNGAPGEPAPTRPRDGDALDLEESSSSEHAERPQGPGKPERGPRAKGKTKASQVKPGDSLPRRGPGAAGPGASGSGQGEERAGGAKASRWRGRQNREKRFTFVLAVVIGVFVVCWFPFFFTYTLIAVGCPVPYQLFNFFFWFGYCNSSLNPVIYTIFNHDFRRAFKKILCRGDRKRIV
Outline: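 Frozen rat cortex membranes in Tris pH 7.4 buffer with NaCl, KCl, MgCl2, CaCl2 and ascorbate. [3H]rauwolscine at 325 pM final; nonspecific binding with 10 μM yohimbine. Incubated 45 min at 37 °C, then filtered. Ki derived from IC50 by Cheng-Prusoff.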

[2] = biological target: Beta-1 adrenergic receptor (Rattus norvegicus, UniProt P18090); experiment: Binding affinity towards beta-1 adrenergic receptor using [3H]iodocyanopindolol as radioligand in competitive binding assay; conditions: in the assay text read “[125I]iodocyanopindolol” for “[3H]iodocyanopindolol”
Outline: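 β-adrenergic sites in rat striatal membranes. Label [125I]iodocyanopindolol at 50 pM final; nonspecific binding with 10 μM propranolol. Incubated 1 h at 37 °C, then filtered. Ki via Cheng-Prusoff.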

Sequence of Beta-1 adrenergic receptor (P18090 whole entry): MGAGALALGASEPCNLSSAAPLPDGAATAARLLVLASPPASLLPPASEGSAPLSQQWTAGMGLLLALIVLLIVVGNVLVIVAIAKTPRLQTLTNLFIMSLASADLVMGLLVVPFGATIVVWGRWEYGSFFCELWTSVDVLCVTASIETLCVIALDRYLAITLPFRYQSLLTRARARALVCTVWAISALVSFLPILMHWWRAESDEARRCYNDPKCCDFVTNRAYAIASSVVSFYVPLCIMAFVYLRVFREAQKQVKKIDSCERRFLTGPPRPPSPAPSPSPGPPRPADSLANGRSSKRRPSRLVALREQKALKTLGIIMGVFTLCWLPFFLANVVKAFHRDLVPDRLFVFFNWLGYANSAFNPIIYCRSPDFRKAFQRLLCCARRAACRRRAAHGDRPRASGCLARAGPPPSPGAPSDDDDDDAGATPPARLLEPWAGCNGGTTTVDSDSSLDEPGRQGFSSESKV

| SMILES | Ki [1] [nM] | Ki [2] [µM] |
| --- | --- | --- |
| NC[C@@H]1OC(C2CCCCC2)Cc2c1ccc(O)c2O (some centres not stated) | 271 | > 10 |
| C=CCNC[C@@H]1OC(C2CCCCC2)Cc2c1ccc(O)c2O (some centres not stated) | 2200 | > 10 |
| CC(C)(C)C1Cc2c(ccc(O)c2O)[C@H](CN)O1 (some centres not stated) | 450 | > 10 |
| NC[C@H]1O[C@@H](c2ccccc2)Cc2c1ccc(O)c2O | 2500 | > 10 |
| NC[C@@H]1OC(c2ccccc2)Cc2c1ccc(O)c2O (some centres not stated) | 122 | > 10 |
| NC[C@@H]1O[C@H](c2ccccc2)Cc2c1ccc(O)c2O | 40 | > 10 |
